An excerpt weighted towards active compounds, which were near 9.4% of everything screened.
Lmaj promast: inhibitors of Leishmania major promastigote growth; Leishmania major promastigotes, resazurin fluorescence viability; inhibition, % at 10 µM; 200,000 tested, 9% active; AID 1063; in the data active means inhibition above about 50%;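 further: promastigotes grown with compound for 44 hours at 28 °C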
SKKanGAS inh: inhibitors of SKKanGAS S. pyogenes growth in kanamycin (SK-promoter or general growth effect). BacTiter-Glo, 6 h. inhibition, % at 7.5 µM. 300,000 tested, 1.3% active. AID 1662;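 active means mean replicate score, as percent of positive control median, at least 50; inconclusive means mean below 50 but one replicate at or above 50; inactive means mean and every replicate below 50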;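 further: strain carries kanamycin resistance gene driven by streptokinase promoter and grows in 40 µg/ml kanamycin; loss of luminescence reflects streptokinase promoter inhibition or plain growth inhibition; 0% = median of DMSO wells and 100% = positive control at its reference dose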
Beta apoptosis: blocks beta cell apoptosis; 300,000 tested, 0.8% active; AID 435005; INS-1E cytokine-induced death, ATP luminescence, 48 h; percent of positive-control rescue, neutral wells zero; protection from apoptosis, % (no concentration beside the values);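 active means Every replicate reaches about 75%, or at least half do and their mean reaches it too, limit read from the data; inconclusive means At least half of replicates reach the limit but their mean does not; inactive means Under half of replicates reach the limit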;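 further: 0% = cytokine-treated negative control wells and 100% = positive control rescue; higher means more ATP so stronger rescue from cytokine killing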
CSC inhib: cancer stem cell inhibition; inhibition, % at 7.5 µM; 300,000 tested, 1.1% active; cancer stem cell-like cells viability, luminescence; AID 2717; in the data active means inhibition above about 75%; inconclusive means no clear call, values can overlap the other calls; tested in HMLE shEcad cells
T cruzi inh: blocks replication of Trypanosoma cruzi. T. cruzi beta-gal in NIH3T3, luminescence, 90 h. 300,000 tested, 1.4% active. inhibition, % (no concentration beside the values). AID 1885;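 active means mean inhibition across valid replicates above about 55%, limit read from the data; inconclusive means mean below that limit but half or more replicates reach it; inactive means mean below it, under half of replicates reach it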;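 further: signal also drops with host cell toxicity which is not excluded here; 0% = plate median of DMSO wells and 100% = zero luminescence signal; higher percent means less beta-gal luminescence so fewer parasites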
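System: NIH/3T3 fibroblasts plus reporter T. cruzi. Medium: DMEM plus 2% FBS. Probe or stimulus: 5000 reporter trypomastigotes per well. Compound: single 50 nL compound addition per well in DMSO. Incubation: co-culture of at least 90 h after 3 h attachment. Detection: GalScreen β-gal luminescence, detergent lysis, 60 min. Evaluation: parasite load inhibition, %.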
Mdm2 MdmX PPI: disrupts the human Mdm2-MdmX interaction; O15151+Q00987; SaOS-2 split-luciferase Mdm2/MdmX complementation, luminescence; inhibition, % at 8 µM; 330,000 tested, 3% active;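 active means inhibition of at least 50% at 8 µM in the primary screen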
Target sequence (O15151 whole entry, looked up): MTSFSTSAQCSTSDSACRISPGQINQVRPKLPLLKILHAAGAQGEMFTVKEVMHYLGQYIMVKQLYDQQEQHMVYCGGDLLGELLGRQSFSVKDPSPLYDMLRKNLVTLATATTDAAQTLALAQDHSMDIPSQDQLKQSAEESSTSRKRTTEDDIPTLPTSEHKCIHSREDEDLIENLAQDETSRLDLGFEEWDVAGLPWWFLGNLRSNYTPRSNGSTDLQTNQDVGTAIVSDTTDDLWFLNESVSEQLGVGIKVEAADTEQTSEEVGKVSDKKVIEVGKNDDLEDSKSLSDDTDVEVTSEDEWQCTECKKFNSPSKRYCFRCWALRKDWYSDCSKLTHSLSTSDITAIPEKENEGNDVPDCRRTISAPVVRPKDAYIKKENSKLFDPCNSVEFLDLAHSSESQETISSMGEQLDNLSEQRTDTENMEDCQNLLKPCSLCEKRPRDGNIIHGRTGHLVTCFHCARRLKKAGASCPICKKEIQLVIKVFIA
Target sequence (Q00987 whole entry, looked up): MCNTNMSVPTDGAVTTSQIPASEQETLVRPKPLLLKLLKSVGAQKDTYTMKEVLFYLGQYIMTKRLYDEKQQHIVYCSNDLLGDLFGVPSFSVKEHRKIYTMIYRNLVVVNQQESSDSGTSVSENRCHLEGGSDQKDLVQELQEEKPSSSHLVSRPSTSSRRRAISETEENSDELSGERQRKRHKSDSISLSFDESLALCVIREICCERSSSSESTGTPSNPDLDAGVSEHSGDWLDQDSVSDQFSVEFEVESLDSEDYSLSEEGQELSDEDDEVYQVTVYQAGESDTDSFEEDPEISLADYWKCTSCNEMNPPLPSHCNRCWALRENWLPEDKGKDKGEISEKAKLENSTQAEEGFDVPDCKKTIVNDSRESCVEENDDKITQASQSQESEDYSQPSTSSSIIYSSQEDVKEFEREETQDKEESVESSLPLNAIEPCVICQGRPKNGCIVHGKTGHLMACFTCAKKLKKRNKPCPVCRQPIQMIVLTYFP
Numbers without * were called inactive; ? = inconclusive; · = no result given.

SMILES	Lmaj promast	SKKanGAS inh	Beta apoptosis	CSC inhib	T cruzi inh	Mdm2 MdmX PPI
CC1CCN(CC(=O)Nc2ccccc2Sc2ccccc2)CC1	13	2	-4	117*	26	-22
Cc1ccccc1-c1ncc(CN2CCN(C3CCCCC3)C(CCO)C2)cn1 (stereo not given)	56*	-6	-3	1	7	-7
CC(=O)c1cccc(NC(=O)Cn2cnc(S(=O)(=O)N3CCOCC3)c2)c1	·	0	-3	-14	1	-5
Cc1ccc(CN(C(=O)c2csnn2)C(C(=O)NC2CCCC2)c2ccco2)cc1 (stereo not given)	·	1	3	2	-18	-20
Cc1ccccc1C(=O)NNc1ccc(-c2csnn2)cc1	·	3	6	52	33	-12
CC(=O)N1CCc2cc(S(=O)(=O)NC(CC(C)C)C(=O)N3CCCC3)ccc21 (stereo not given)	·	1	-3	-23	-15	-18
CCn1cc(/C=N/NC(=O)c2cc3c(ccc4ccccc43)o2)c2ccccc21	100*	19	0	17	9	42
Cc1cc(C)n(-c2ccc(NC(=O)C3CCN(Cc4ccc(C)o4)CC3)cc2)n1	·	3	-6	-11	7	8
COc1ccc(-c2csc(NC(=O)c3ccc(S(=O)(=O)N4CCc5ccccc5C4)cc3)n2)cc1	6	5	4	·	-13	31
O=C(N/N=C/c1ccc(Br)s1)c1ccccc1[N+](=O)[O-]	50	-4	0	0	7	11
CC1=CC(=O)N(c2ccc(C)cc2)C1c1ccc(Cl)cc1 (stereo not given)	61*	2	-12	-16	4	-3
Cc1cc(SCC(=O)Nc2ccccc2)n2ncc(-c3ccccc3)c2n1	·	27	0	-4	18	26
CN1N=C2c3ccccc3CCCC2C1c1ccc(F)cc1 (stereo not given)	·	-5	-6	-3	3	8
Cc1ccc(CNC(=O)c2cc3c(=O)n4ccccc4nc3n(Cc3ccco3)c2=N)cc1	·	6	2	70	31	44
C=CCNc1nc(Nc2ccc(-c3nc4ccccc4o3)cc2)nc(N2CCOCC2)n1	98*	25	2	61	45	-4
CCc1cc2c(COC(=O)c3cccc(NS(C)(=O)=O)c3)cc(=O)oc2cc1O	·	50*	5	-1	-1	14
Cc1ccc(S(=O)(=O)N2CCCCC2)cc1NC(=O)Cn1c(=O)cnc2ccccc21	13	-15	6	-9	13	28
COC(=O)c1ccc2c(C)c(C(C)(C)O)[nH]c2c1	·	-7	0	2	-2	-20
COc1ccc(Cl)cc1C(=O)Nc1ccc(CN2CCCCC2)cc1	98*	2	0	-8	23	27
CC(C)(C)n1cnc2cc(NCc3ccc(Br)cc3)ccc21	·	17	-1	3	18	-132
CCN(CC)C(=O)C1CCN(CC2CC=CCC2)CC1 (stereo not given)	84*	0	0	19	-8	0
c1ccc2c(c1)oc1c(N3CCN(Cc4ccc5c(c4)OCO5)CC3)ncnc12	94*	18	·	·	34	·
Cc1ccc(NP(=O)(Nc2ccc(C)cc2)Nc2ccc(C)cc2)cc1	58*	19	-16	-9	3	42
O=C(O)c1ccc(CSc2nnc(-c3ccc(Cl)cc3)o2)cc1	·	1	1	-27	-9	-22
COCCN(C(=S)Nc1c(C)cccc1C)C(C)c1cccs1 (stereo not given)	56*	6	1	-3	-3	-23
SMILES	Lmaj promast	SKKanGAS inh	Beta apoptosis	CSC inhib	T cruzi inh	Mdm2 MdmX PPI
CCN(CC)C(=O)C(=O)Nc1ccc(OC)c(Cl)c1	-7	-6	-7	-10	-21	-21
Cc1ccccc1-n1c(SCC(=O)Nc2ccccc2)nc2nc3c(cc2c1=O)CCCC3	98*	10	2	-9	10	5
COC(=O)[C@@]1(Cc2ccc(OC)cc2)[C@H]2c3cc(C(=O)N(C)C)n(C[C@H](O)CO)c3C[C@H]2CN1C(=O)c1ccccc1	-6	·	2	-1	·	10
CCOC(=O)C1=NN(c2ccc(C)cc2)C2(S1)SC(C(C)=O)=C(C)N2c1ccccc1 (stereo not given)	36	11	-5	-3	-17	-31
Cc1c(C(=O)Nc2nc3ccccc3[nH]2)oc2ccc(Br)cc12	2	79*	12	-6	56*	5
COc1ccc(CN(C)C(C)C(=O)Nc2ccc(S(=O)(=O)N3CCCCC3)cc2)cc1F (stereo not given)	·	·	1	·	·	-18
COc1ccc(C2C(C(C)=O)=C(O)C(=O)N2c2ccc(F)cc2)cc1 (stereo not given)	·	-4	·	-4	10	1
CCOC(=O)N1CCN(C(=O)c2ccc3c(c2)N(Cc2cc(C)ccc2C)C(=O)c2ccccc2S3=O)CC1 (stereo not given)	·	15	10	-3	-4	19
COc1ccc(C(C(=O)NC(C)(C)C)N(Cc2ccco2)C(=O)CCC(=O)Nc2cc(C)on2)cc1 (stereo not given)	87*	1	1	9	-3	4
Fc1ccc(OCCCCCn2ccnc2)cc1	·	-3	-2	21	55*	-12
Cc1nn(CC(=O)N2CCOCC2)c(=O)c2nn(-c3ccccc3)c(C)c12	·	3	0	-7	-17	4
Cc1cc(C(=O)N/N=C/c2ccc(-c3ccc([N+](=O)[O-])cc3Cl)o2)n[nH]1	·	7	2	7	30	-3
CCCN(CCC)S(=O)(=O)c1ccc(C(=O)Nc2nnc(COC)o2)cc1	-5	69*	5	21	-23	17
Cc1ccc(C)c2c1sc(=NC(=O)CN1C(=O)CCC1=O)n2C	91*	-1	·	0	37	10
Cc1cccc(NNC(N)=S)c1C	-1	-2	-7	-13	7	-8
O=C(Nc1ccc2c(c1)OCO2)N1CCN(C/C=C/c2ccccc2)CC1	74*	-2	1	-1	3	18
CCC(C)C(=O)Nc1ccc(OC)cc1[N+](=O)[O-] (stereo not given)	53*	0	0	-6	-8	2
CC(C)(C)NC(=O)Cn1c(=O)c(=O)n(Cc2ccccc2)c2ccc(Cl)cc21	58*	2	-3	-3	5	11
O=C(c1ccc2c(=O)n3c(nc2c1)CCC3)N1CCCSC1=Nc1ccccc1	·	-3	-16	2	-5	31
COc1cc(C2C(Oc3ccccc3C)C(=O)N2Cc2ccc(F)cc2)cc(OC)c1OC (stereo not given)	99*	1	-6	1	23	-9
O=C(CC1C(=O)NCCN1Cc1ccc(-c2ccccc2)cc1)NC1CCC1 (stereo not given)	-10	-4	116*	14	-6	9
